Assay results reported in ChEMBL document CHEMBL2401724, “Synthesis and structure--activity relationships of N²-alkylated quaternary β-carbolines as novel antitumor agents” (Eur J Med Chem, 2013).

How the values were obtained:
CWR22R = assay: Cytotoxicity against human 22Rv1 cells by MTT assay; format: functional, cell-based
In short: (§1)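 Cell lines were cultured in 96-well microtitre plates at 37 °C in humidified 5% CO₂. Compounds were dissolved in DMSO, at ≤2% (v/v) final in the growth medium. Viability was read by MTT staining, expressed relative to untreated cells.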

[1] = Antitumor activity against mouse Sarcoma 180 cells allografted in mouse assessed as tumor growth inhibition at 2.5 mg/kg, ip qd administered for 7 days measured after 21 days relative to control; format: functional; details: Sarcoma-180, ip, route intraperitoneal, read-out: TGI
In short: (§2)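 Tumour cells (S180 sarcoma or Lewis lung) were first grown in mice for 7 days, then harvested. Viable cells (2 × 10⁶/mouse) were injected s.c. into the armpit. Groups of 10 female mice received the compound i.p. once daily for 7 consecutive days, starting 24 h after inoculation. Cyclophosphamide 30 mg/kg served as positive control and vehicle as negative control. Body weights were taken every 3 days. Mice were killed on day 21 post-inoculation, and tumours were excised and weighed to calculate the inhibition rate versus control.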

MCF7 = assay: Cytotoxicity against human MCF7 cells by MTT assay; format: functional, cell-based; in short: as §1
[2] = Cytotoxicity against mouse LLC cells by MTT assay; format: functional, cell-based; details: Lewis lung carcinoma; in short: as §1
HT-29 = assay: Cytotoxicity against human HT-29 cells by MTT assay; format: functional, cell-based; in short: as §1
BGC-823 = assay: Cytotoxicity against human BGC823 cells by MTT assay; format: functional, cell-based; in short: as §1
769-P = assay: Cytotoxicity against human 769-P cells by MTT assay; format: functional, cell-based; in short: as §1
[3] = Cytotoxicity against human ECA109 cells by MTT assay; format: functional, cell-based; details: ECa-109; in short: as §1
HepG2 = assay: Cytotoxicity against human HepG2 cells by MTT assay; format: functional, cell-based; in short: as §1
[4] = Acute toxicity in ip dosed C57BL/6 mouse after 14 days; format: organism-based; details: in vivo
In short: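 C57BL/6 mice (9–12 weeks, 18–22 g), single i.p. dose; watched continuously for 2 h, intermittently over 24 h, then occasionally to day 14 for behaviour, deaths and delayed effects. Survivors killed at day 14; heart, liver, kidneys inspected macroscopically, early deaths also examined. LD50 derived graphically.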

SK-OV-3 = assay: Cytotoxicity against human SKOV3 cells by MTT assay; format: functional, cell-based; in short: as §1
A-375 = assay: Cytotoxicity against human A375 cells by MTT assay; format: functional, cell-based; in short: as §1
LoVo = assay: Cytotoxicity against human LoVo cells; format: functional, cell-based
[5] = test system: Lewis lung carcinoma cell line; assay: Antitumor activity against mouse LLC cells allografted in mouse assessed as tumor growth inhibition at 4 mg/kg, ip qd administered for 7 days measured after 21 days relative to control; format: functional; details: route intraperitoneal, read-out: TGI; in short: as §2
[6] = Antitumor activity against mouse Sarcoma 180 cells allografted in mouse assessed as tumor growth inhibition at 4 mg/kg, ip qd administered for 7 days measured after 21 days relative to control; format: functional; details: Sarcoma-180, ip, route intraperitoneal, read-out: TGI; in short: as §2
[7] = Antitumor activity against mouse Sarcoma 180 cells allografted in mouse assessed as tumor growth inhibition at 1.75 mg/kg, ip qd administered for 7 days measured after 21 days relative to control; format: functional; details: Sarcoma-180, ip, route intraperitoneal, read-out: TGI; in short: as §2
[8] = test system: Lewis lung carcinoma cell line; assay: Antitumor activity against mouse LLC cells allografted in mouse assessed as tumor growth inhibition at 1.75 mg/kg, ip qd administered for 7 days measured after 21 days relative to control; format: functional; details: route intraperitoneal, read-out: TGI; in short: as §2

In the case of `Fc1ccc(C[n+]2ccc3c4ccccc4n(CCCc4ccccc4)c3c2)cc1.[Cl-]`, the IC50 (CWR22R) is reported as 4.3 µM, the inhibition in vivo at 2.5 mg/kg [1] is reported as 51.5% and the IC50 (MCF7) is reported as 9.7 µM. For the same compound, the IC50 [2] was 8.1 µM, the IC50 (HT-29) was 9.1 µM and the IC50 (BGC-823) was 8.1 µM. The IC50 (769-P) was 14.3 µM, the IC50 [3] was 5.3 µM and the IC50 (HepG2) was 10.4 µM. For the same compound, the LD50 at 336 h [4] was 12.5 mg/kg, the IC50 (SK-OV-3) was 12.2 µM and the IC50 (A-375) was 10.4 µM.
In the case of `c1ccc(Cn2c3ccccc3c3cc[n+](Cc4ccccc4)cc32)cc1`, the IC50 (CWR22R) is reported as 5.7 µM, the IC50 (MCF7) is reported as 18.7 µM and the IC50 [2] is reported as < 2 µM. For the same compound, the IC50 (HT-29) was 42.5 µM, the IC50 (BGC-823) was 38.7 µM and the IC50 (LoVo) was 20 µM. The IC50 (769-P) was 8.7 µM, the IC50 [3] was 32.7 µM and the IC50 (HepG2) was 34.6 µM. For the same compound, the inhibition in vivo at 4 mg/kg [5] was 48.5%, the IC50 (SK-OV-3) was 16.9 µM and the inhibition in vivo at 4 mg/kg [6] was 45.9%. The IC50 (A-375) was 7.8 µM.
For `[Br-].c1ccc(CCCn2c3ccccc3c3cc[n+](Cc4ccccc4)cc32)cc1`, the IC50 (CWR22R) was 3.2 µM, the IC50 (MCF7) was 14.4 µM and the IC50 [2] was 3.9 µM. It also gave an IC50 (HT-29) of 7.6 µM, an IC50 (BGC-823) of 8.5 µM and an inhibition in vivo at 1.75 mg/kg [7] of 62.1%. It also gave an IC50 (769-P) of 4.9 µM, an IC50 [3] of 11.7 µM and an IC50 (HepG2) of 7.9 µM. For the same compound, the LD50 at 336 h [4] was 8.9 mg/kg, the IC50 (SK-OV-3) was 4.4 µM and the inhibition in vivo at 1.75 mg/kg [8] was 59.2%. The IC50 (A-375) was 8.7 µM.
